“And” between values parts separate entries of the source, which are not always exact repeats. Equal entries are not always repeated.
What was measured:
[1] = target: Tubulin alpha chain (Sus scrofa) (UniProt P02550); assay: The photoincorporation of [3H]AzB-taxol into alpha-subunit of tubulin was evaluated at initial ratio of 0.5
Method in brief: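 Tubulin (5 μM) with [3H]AzB-taxol at the stated initial ratio, 20 min at 37 °C, then irradiated 20 min at 300 nm. Ethanol-washed precipitate run on SDS-PAGE (7.5% running gel, 3% stacking gel) and stained with Coomassie. α- and β-bands excised, dissolved in 30% H2O2 at 65 °C and counted; results are % of incorporation per subunit, n = 2–3 experiments.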

[2] = The ratio of AzT-taxol/tubulin noncovalently bound […] at initial ratio of 2.0
Method in brief: (§1)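 Noncovalent binding without irradiation: 5 μM tubulin with varied [3H]AzB-taxol, 20 min at 37 °C. Centrifuged at 40000g; pellets washed with buffer, recentrifuged and dissolved in 0.1 M NaOH. Bound mol/mol from protein and radioactivity.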

[3] = The ratio of AzT-taxol/tubulin covalently bound after irradiation at initial ratio of 4.0
Method in brief: (§2)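 Tubulin (5 μM) with [3H]AzB-taxol at varied initial ratios, 20 min at 37 °C in Pipes/EGTA/MgSO4/DTT/GTP buffer pH 6.9, then irradiated 20 min at 300 nm. Centrifuged at 40000g, 10 min, 37 °C. Pellet washed repeatedly with 50% ethanol, dissolved in 0.1 M NaOH. Covalent mol/mol from radioactivity and protein.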

[4] = The ratio of […]/tubulin noncovalently bound […] at initial ratio of 1.0; method in brief: as §1
[5] = The ratio of AzT-taxol/tubulin noncovalently bound […] at initial ratio of 3.0; method in brief: as §1
[6] = The ratio of […]/tubulin noncovalently bound […] at initial ratio of 4.0; method in brief: as §1
[7] = The ratio of AzT-taxol/tubulin covalently bound after irradiation at initial ratio of 0.5; method in brief: as §2
[8] = The ratio of AzT-taxol/tubulin covalently bound after irradiation at initial ratio of 1.0; method in brief: as §2
[9] = The ratio of AzT-taxol/tubulin covalently bound after irradiation at initial ratio of 2.0; method in brief: as §2
[10] = The ratio of AzT-taxol/tubulin covalently bound after irradiation at initial ratio of 3.0; method in brief: as §2
[11] = The ratio of AzT-taxol/tubulin noncovalently bound after irradiation at initial ratio of 0.5; settings: in the assay text read “before irradiation” for “after irradiation”; method in brief: as §1
Tubulin (Bos taurus) [12] = assay: The photoincorporation of [3H]AzB-taxol into tubulin was evaluated by incubation in dark
Tubulin (Bos taurus) [13] = assay: The photoincorporation of [3H]AzB-taxol into tubulin was evaluated from tubulin in 8M urea
Tubulin (Bos taurus) [14] = assay: The photoincorporation of [3H]AzB-taxol into tubulin was evaluated from polymerized tubulin
Tubulin (Bos taurus) [15] = assay: The incorporation of [3H]AzB-taxol into tubulin was evaluated after irradiation with 254 nM lamp
Tubulin (Bos taurus) [16] = assay: The incorporation of [3H]AzB-taxol into tubulin was evaluated after irradiation with 300 nM lamp
Tubulin (Bos taurus) [17] = assay: The incorporation of [3H]AzB-taxol into tubulin was evaluated after irradiation with 350 nM lamp
Tubulin (Bos taurus) [18] = assay: The photoincorporation of [3H]AzB-taxol into tubulin was evaluated from unpolymerized tubulin on ice
Tubulin (Bos taurus) [19] = assay: The photoincorporation of [3H]AzB-taxol into tubulin was evaluated by preirradiation of the compound
[20] = target: Tubulin beta chain (Sus scrofa) (UniProt P02554); assay: The photoincorporation of [3H]AzB-taxol into beta-subunit of tubulin was evaluated at initial ratio of 0.5
Tubulin beta chain (Sus scrofa), sequence (P02554 whole entry, looked up): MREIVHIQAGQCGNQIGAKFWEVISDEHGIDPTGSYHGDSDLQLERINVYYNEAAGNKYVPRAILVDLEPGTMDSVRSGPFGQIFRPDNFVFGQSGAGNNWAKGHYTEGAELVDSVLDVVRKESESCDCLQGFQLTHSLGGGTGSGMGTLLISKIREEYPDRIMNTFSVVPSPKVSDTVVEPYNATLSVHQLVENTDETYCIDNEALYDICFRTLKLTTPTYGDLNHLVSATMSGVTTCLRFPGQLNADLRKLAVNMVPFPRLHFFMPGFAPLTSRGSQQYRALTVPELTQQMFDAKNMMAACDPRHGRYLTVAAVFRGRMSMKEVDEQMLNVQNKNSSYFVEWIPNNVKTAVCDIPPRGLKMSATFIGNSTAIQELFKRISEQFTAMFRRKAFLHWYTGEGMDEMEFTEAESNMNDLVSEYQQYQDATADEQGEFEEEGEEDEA

[21] = test system: Tubulin alpha chain (Bos taurus); assay: The photoincorporation of [3H]AzB-taxol into alpha-subunit of tubulin was evaluated at initial ratio of 1.0
[22] = target: Tubulin beta chain (Sus scrofa) (UniProt P02554); assay: The photoincorporation of [3H]-AzB-taxol into beta-subunit of tubulin was evaluated at initial ratio of 1.0
Tubulin (Bos taurus) [23] = assay: The inhibition of photoincorporation of AzB-taxol into tubulin was evaluated in the presence of 7.5 uM of taxol; Complete inhibition

Tubulin alpha chain (Sus scrofa), sequence (P02550 whole entry, looked up): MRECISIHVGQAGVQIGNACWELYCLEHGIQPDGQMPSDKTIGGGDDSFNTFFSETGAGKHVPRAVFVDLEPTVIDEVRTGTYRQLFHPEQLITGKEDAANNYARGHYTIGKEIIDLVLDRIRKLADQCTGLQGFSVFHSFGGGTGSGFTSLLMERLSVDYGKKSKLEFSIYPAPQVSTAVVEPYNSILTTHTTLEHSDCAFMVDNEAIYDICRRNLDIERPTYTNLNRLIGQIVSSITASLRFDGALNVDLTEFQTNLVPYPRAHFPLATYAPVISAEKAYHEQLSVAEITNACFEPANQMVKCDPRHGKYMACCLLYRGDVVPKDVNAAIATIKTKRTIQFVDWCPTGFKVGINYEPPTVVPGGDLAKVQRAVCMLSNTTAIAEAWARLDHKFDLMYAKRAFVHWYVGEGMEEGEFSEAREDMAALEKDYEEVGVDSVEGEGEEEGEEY

SMILES: CC(=O)O[C@H]1C(=O)[C@@]2(C)C([C@H](OC(=O)c3ccccc3)[C@]3(O)C[C@H](OC(=O)[C@H](O)C(NC(=O)c4ccc(N=[N+]=[N-])cc4)c4ccccc4)C(C)=C1C3(C)C)[C@]1(OC(C)=O)CO[C@@H]1C[C@@H]2O (stereo partly drawn)
- Incorporated [1]: 20% and 19%
- Ratio [2]: 1.22
- Ratio [3]: 0.24
- Ratio [4]: 0.85
- Ratio [5]: 1.2
- Ratio [6]: 1.19
- Ratio [7]: 0.13
- Ratio [8]: 0.17
- Ratio [9]: 0.23
- Ratio [10]: 0.23
- Ratio [11]: 0.5
- Amount incorporated (M (M of tubulin)-1) (Tubulin (Bos taurus) [12]): 0.008
- Amount incorporated (M (M of tubulin)-1) (Tubulin (Bos taurus) [13]): 0.015
- Amount incorporated (M (M of tubulin)-1) (Tubulin (Bos taurus) [14]): 0.15
- Amount incorporated (M (M of tubulin)-1) (Tubulin (Bos taurus) [15]): 0.13
- Amount incorporated (M (M of tubulin)-1) (Tubulin (Bos taurus) [16]): 0.12
- Amount incorporated (M (M of tubulin)-1) (Tubulin (Bos taurus) [17]): 0.025
- Amount incorporated (M (M of tubulin)-1) (Tubulin (Bos taurus) [18]): 0.03
- Amount incorporated (M (M of tubulin)-1) (Tubulin (Bos taurus) [19]): 0.016
- Incorporated [20]: 80% and 81%
- Incorporated [21]: 14%
- Incorporated [22]: 86%
- Incorporated (Tubulin (Bos taurus) [23]): Complete inhibition
